{"source": "ChEMBL document CHEMBL1128448", "about": "“Synthesis and antifungal activity of new azole derivatives containing an N-acylmorpholine ring” (1995)", "key": {"Trichophyton benhamiae": {"tested_on": "Trichophyton benhamiae", "assay": "In vitro evaluation of minimum inhibitory concentration against Trichophyton mentagrophytes 23", "assay_type": "functional, Arthroderma benhamiae", "conditions": "Trichophyton benhamiae; read-out: MIC", "summary_of_the_method": "(§1)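 Stocks are 800 μg/mL in 50% ethanol. Each plate gets 10 μL of inoculum at 10^5 cfu/mL. Incubation at 25 °C, 48 h for yeasts and 120 h for dermatophytes and molds. Organisms are ATCC strains or clinical isolates.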"}, "Mus sp. [1]": {"tested_on": "Mus sp.", "assay": "In vivo evaluation of % survival rate after peroral administration on 5th day at dose 1 mg/kg", "assay_type": "functional", "conditions": "Mus sp., po"}, "Rhodotorula mucilaginosa": {"tested_on": "Rhodotorula mucilaginosa", "assay": "In vitro evaluation of minimum inhibitory concentration against Rhodotorula rubra 16", "assay_type": "functional", "conditions": "Rhodotorula mucilaginosa; read-out: MIC", "summary_of_the_method": "as §1"}, "Kluyveromyces marxianus": {"tested_on": "Kluyveromyces marxianus", "assay": "In vivo Evaluation of minimum inhibitory concentration against Candida pseudotropicalis 13", "assay_type": "functional", "conditions": "Kluyveromyces marxianus; in the assay text read “In vitro” for “In vivo”; read-out: MIC", "summary_of_the_method": "as §1"}, "Aspergillus niger": {"tested_on": "Aspergillus niger", "assay": "In vitro evaluation of minimum inhibitory concentration against Aspergillus niger 18", "assay_type": "functional", "conditions": "Aspergillus niger; read-out: MIC", "summary_of_the_method": "as §1"}, "Nannizzia gypsea": {"tested_on": "Nannizzia gypsea", "assay": "In vitro evaluation of minimum inhibitory concentration against Microsporum gypseum 22", "assay_type": "functional", "conditions": "Nannizzia gypsea; read-out: MIC", "summary_of_the_method": "as §1"}, "[2]": {"tested_on": "Meyerozyma guilliermondii", "assay": "In vitro evaluation of minimum inhibitory concentration against Candida guilliermondii 26", "assay_type": "functional", "conditions": "Meyerozyma guilliermondii; read-out: MIC", "summary_of_the_method": "as §1"}, "Candida albicans [3]": {"tested_on": "Candida albicans", "assay": "In vivo evaluation of minimum inhibitory concentration against Candida albicans 60", "assay_type": "functional", "conditions": "Candida albicans; read-out: MIC", "summary_of_the_method": "(§2)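 Broth macrodilution MIC following NCCLS M27-P, in RPMI-1640 buffered with 0.165 M MOPS. Fluconazole was dissolved in water and other drugs in DMSO. C. parapsilosis ATCC 22019 served as the reference strain in every run. MIC was the lowest concentration giving turbidity at or below the 80% inhibition standard.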"}, "Aspergillus flavus": {"tested_on": "Aspergillus flavus", "assay": "In vitro evaluation of minimum inhibitory concentration against Aspergillus flavus 19", "assay_type": "functional", "conditions": "Aspergillus flavus; read-out: MIC", "summary_of_the_method": "as §1"}, "Aspergillus fumigatus": {"tested_on": "Aspergillus fumigatus", "assay": "In vitro evaluation of minimum inhibitory concentration against Aspergillus fumigatus 33", "assay_type": "functional", "conditions": "Aspergillus fumigatus; read-out: MIC", "summary_of_the_method": "as §1"}, "Mus sp. [4]": {"tested_on": "Mus sp.", "assay": "In vivo evaluation of % survival rate after peroral administration on 7th day at dose 1 mg/kg", "assay_type": "functional", "conditions": "Mus sp., po"}, "Candida albicans [5]": {"tested_on": "Candida albicans", "assay": "In vivo evaluation of minimum inhibitory concentration against Candida albicans 406", "assay_type": "functional", "conditions": "Candida albicans; read-out: MIC", "summary_of_the_method": "as §2"}, "Candida albicans [6]": {"tested_on": "Candida albicans", "assay": "In vitro evaluation of minimum inhibitory concentration against Candida albicans 76", "assay_type": "functional", "conditions": "Candida albicans; read-out: MIC", "summary_of_the_method": "as §1"}, "Pichia kudriavzevii": {"tested_on": "Pichia kudriavzevii", "assay": "In vitro evaluation of minimum inhibitory concentration against Candida krusei 70", "assay_type": "functional", "conditions": "Pichia kudriavzevii; read-out: MIC", "summary_of_the_method": "as §1"}, "Mus sp. [7]": {"tested_on": "Mus sp.", "assay": "In vivo evaluation of % survival rate after peroral administration on 3rd day at dose 1 mg/kg", "assay_type": "functional", "conditions": "Mus sp., po"}, "Nakaseomyces glabratus": {"tested_on": "Nakaseomyces glabratus", "assay": "In vitro evaluation of minimum inhibitory concentration against Torulopsis glabrata 78", "assay_type": "functional", "conditions": "Nakaseomyces glabratus; read-out: MIC", "summary_of_the_method": "as §1"}, "Microsporum canis": {"tested_on": "Microsporum canis", "assay": "In vitro evaluation of minimum inhibitory concentration against Microsporum canis 47", "assay_type": "functional", "conditions": "Microsporum canis; read-out: MIC", "summary_of_the_method": "as §1"}, "Trichophyton rubrum": {"tested_on": "Trichophyton rubrum", "assay": "In vitro evaluation of minimum inhibitory concentration against Trichophyton rubrum 90", "assay_type": "functional", "conditions": "Trichophyton rubrum; read-out: MIC", "summary_of_the_method": "as §1"}, "Candida tropicalis": {"tested_on": "Candida tropicalis", "assay": "In vitro evaluation of minimum inhibitory concentration against Candida tropicalis 2.11", "assay_type": "functional", "conditions": "Candida tropicalis; read-out: MIC", "summary_of_the_method": "as §1"}, "Candida parapsilosis": {"tested_on": "Candida parapsilosis", "assay": "In vitro evaluation of minimum inhibitory concentration against Candida parapsilosis 61", "assay_type": "functional", "conditions": "Lodderomyces parapsilosis; read-out: MIC", "summary_of_the_method": "as §1"}, "Mus sp. [8]": {"tested_on": "Mus sp.", "assay": "In vivo evaluation of % survival rate after peroral administration on 9th day at dose 1 mg/kg", "assay_type": "functional", "conditions": "Mus sp., po"}}}
{"smiles": "C[C@H]1N(C(=O)c2ccc(OCC(F)(F)C(F)F)cc2)C[C@H](O)O[C@@]1(Cn1cncn1)c1ccc(F)cc1F", "note": "(racemic)", "values": [{"measurement": "MIC", "setting": "Trichophyton benhamiae", "result": "> 80", "unit": "µg/mL"}, {"measurement": "survival at 1 mg/kg", "setting": "Mus sp. [1]", "result": 50, "unit": "%"}, {"measurement": "MIC", "setting": "Rhodotorula mucilaginosa", "result": "> 80", "unit": "µg/mL"}, {"measurement": "MIC", "setting": "Kluyveromyces marxianus", "result": 0.63, "unit": "µg/mL"}, {"measurement": "MIC", "setting": "Aspergillus niger", "result": "> 80", "unit": "µg/mL"}, {"measurement": "MIC", "setting": "Nannizzia gypsea", "result": "> 80", "unit": "µg/mL"}, {"measurement": "MIC", "setting": "[2]", "result": 80, "unit": "µg/mL"}, {"measurement": "MIC", "setting": "Candida albicans [3]", "result": 5, "unit": "µg/mL"}, {"measurement": "MIC", "setting": "Aspergillus flavus", "result": "> 80", "unit": "µg/mL"}, {"measurement": "MIC", "setting": "Aspergillus fumigatus", "result": "> 80", "unit": "µg/mL"}, {"measurement": "survival at 1 mg/kg", "setting": "Mus sp. [4]", "result": 0, "unit": "%"}, {"measurement": "MIC", "setting": "Candida albicans [5]", "result": 1.25, "unit": "µg/mL"}, {"measurement": "MIC", "setting": "Candida albicans [6]", "result": 80, "unit": "µg/mL"}, {"measurement": "MIC", "setting": "Pichia kudriavzevii", "result": "> 80", "unit": "µg/mL"}, {"measurement": "survival at 1 mg/kg", "setting": "Mus sp. [7]", "result": 80, "unit": "%"}, {"measurement": "MIC", "setting": "Nakaseomyces glabratus", "result": "> 80", "unit": "µg/mL"}, {"measurement": "MIC", "setting": "Microsporum canis", "result": "> 80", "unit": "µg/mL"}, {"measurement": "MIC", "setting": "Trichophyton rubrum", "result": "> 80", "unit": "µg/mL"}, {"measurement": "MIC", "setting": "Candida tropicalis", "result": 80, "unit": "µg/mL"}, {"measurement": "MIC", "setting": "Candida parapsilosis", "result": 10, "unit": "µg/mL"}, {"measurement": "survival at 1 mg/kg", "setting": "Mus sp. [8]", "result": 0, "unit": "%"}]}
